In ChEMBL document CHEMBL1221233, “4''-O-(omega-Quinolylamino-alkylamino)propionyl derivatives of selected macrolides with the activity against the key erythromycin resistant respiratory pathogens” (2010):
≈ marks a conversion by molar mass, not a printed value.

Legend:
Type in all cases: functional
Streptococcus pneumoniae [1] = test: Antibacterial activity against constitutive MLS resistance Streptococcus pneumoniae 58 by broth microdilution method
Method in brief: (§1)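 MIC by CLSI broth microdilution. In the streptococcal medium, 5% horse serum replaced lysed blood. Compounds were tested as two-fold serial dilutions. Strains were first grown on Columbia agar with 5% sheep blood. The MIC was read as the lowest concentration inhibiting growth.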

Streptococcus pyogenes [2] = test: Antibacterial activity against efflux-mediated macrolide-resistance Streptococcus pyogenes 2 Finland by broth microdilution method; method in brief: as §1
Haemophilus influenzae = test: Antibacterial activity against Haemophilus influenzae ATCC 49247 by broth microdilution method
Method in brief: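 MIC by broth microdilution following CLSI guidelines, expressed in units of lg/mL. Twofold dilutions prepared in 96-well plates. H. influenzae grown on Mueller-Hinton chocolate agar before testing.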

Streptococcus pneumoniae [3] = test: Antibacterial activity against efflux-mediated macrolide-resistance Streptococcus pneumoniae Ci137 by broth microdilution method; method in brief: as §1
Streptococcus pneumoniae [4] = test: Antibacterial activity against inducible resistance to macrolide and constitutive resistance to lincosamide Streptococcus pneumoniae 134 GR M by broth microdilution method; method in brief: as §1
Streptococcus pyogenes [5] = test: Antibacterial activity against constitutive MLS resistance sStreptococcus pyogenes 166 GR-Micro by broth microdilution method; method in brief: as §1
Staphylococcus aureus [6] = test: Antibacterial activity against efflux-mediated macrolide-resistance Staphylococcus aureus PK1 by broth microdilution method
Method in brief: (§2)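 Staphylococci were grown on Mueller-Hinton agar and then tested by CLSI-guideline broth microdilution against two-fold serial dilutions of compound. The result was recorded as the minimum inhibitory concentration.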

Staphylococcus aureus [7] = test: Antibacterial activity against inducible resistance to macrolide, licosamide and streptogramin Staphylococcus aureus 90256 by broth microdilution method; method in brief: as §2

Row | SMILES | MIC (Streptococcus pneumoniae [1]) [µg/mL] | MIC (Streptococcus pyogenes [2]) [µg/mL] | MIC (Haemophilus influenzae) [µg/mL] | MIC (Streptococcus pneumoniae [3]) [µg/mL] | MIC (Streptococcus pneumoniae [4]) [µg/mL] | MIC (Streptococcus pyogenes [5]) [µg/mL] | MIC (Staphylococcus aureus [6]) [µg/mL] | MIC (Staphylococcus aureus [7]) [µg/mL]
1 | CC[C@H]1OC(=O)[C@H](C)[C@@H](O[C@H]2C[C@@](C)(OC)[C@@H](O)[C@H](C)O2)[C@H](C)[C@@H](O[C@@H]2O[C@H](C)C[C@H](N(C)C)[C@H]2O)[C@](C)(O)C[C@@H](C)CN(C)[C@H](C)[C@@H](O)[C@]1(C)O [AZITHROMYCIN] | > 64 | 8 (≈ 10.7 µM) | 1 (≈ 1.34 µM) | 8 (≈ 10.7 µM) | > 64 | > 64 | > 64 | > 64
2 | CC[C@H]1OC(=O)[C@H](C)[C@@H](O[C@H]2C[C@@](C)(OC)[C@@H](O)[C@H](C)O2)[C@H](C)[C@@H](O[C@@H]2O[C@H](C)C[C@H](N(C)C)[C@H]2O)[C@](C)(OC)C[C@@H](C)C(=O)[C@H](C)[C@@H](O)[C@]1(C)O [CLARITHROMYCIN] | > 16 | 4 (≈ 5.35 µM) | 8 (≈ 10.7 µM) | 4 (≈ 5.35 µM) | > 64 | > 16 | > 64 | > 64
3 | CC[C@H]1OC(=O)[C@H](C)C(=O)[C@H](C)[C@@H](O[C@@H]2O[C@H](C)C[C@H](N(C)C)[C@H]2O)[C@](C)(OC)C[C@@H](C)C(=O)[C@H](C)[C@H]2N(CCCCn3cnc(-c4cccnc4)c3)C(=O)O[C@]12C [TELITHROMYCIN] | 0.25 (≈ 0.308 µM) | 0.5 (≈ 0.616 µM) | 2 (≈ 2.46 µM) | 0.25 (≈ 0.308 µM) | 0.25 (≈ 0.308 µM) | 16 (≈ 19.7 µM) | ≤ 0.125 | ≤ 0.125
